Bioassay records (PubChem)
Only some compounds are listed: those with a hit (about 1.9% of all), similar ones and a draw of the others.
Scp1 inh: blocks human Scp-1 phosphatase activity; Recombinant Scp1, phosphopeptide, malachite green phosphate absorbance; inhibition, % at 20 µM; 340,000 tested, 0.88% active;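 active means inhibition above about 50% at 20 µM, limit read from the data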
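Material – SCP-1 phosphatase catalytic domain, residues 76-261 · Buffer or medium – Acidic Tris acetate buffer with magnesium and detergent · Also added – Phospho 17-mer peptide substrate · Compound – single 20 µM dose, 1% DMSO · Times – 45 min room-temperature reaction, 5 min colour, 30 min stabiliser · Technique – Phosphate-binding colour reagent, absorbance read at 630 nm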
SUMO1 PPI mod: alters human SUMO1 binding to SIM partners. P63165. SUMO1 binding to a labelled peptide, TR-FRET, 1 h. inhibition, % at 20 µM. 360,000 tested, 0.33% active; in the data active means inhibition above about 37%
FAS TE block: inhibitors of human fatty acid synthase thioesterase domain. P49327. recombinant FAS-TE, OMFH fluorogenic substrate, fluorescence endpoint. inhibition, % at 15 µM. 360,000 tested, 0.67% active. AID 602261;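 active means compounds whose normalised, plate-corrected inhibition of enzyme fluorescence in the single-dose primary screen is 50% or more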
LMPTP inh: blocks human LMPTP phosphatase | recombinant LMPTP-A, OMFP fluorogenic substrate, fluorescence intensity | 360,000 tested, 0.22% active | inhibition, % at 20 µM;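 active means compounds that cut the enzyme signal by at least half of the control window in the single-dose screen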
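test system = LMPTP-A | amount = 0.625 nM LMPTP-A final | reagent = fluorogenic phosphatase substrate OMFP at 400 µM final | incubation = 50 min at room temperature | benchmarks = no-enzyme low control, uninhibited high control | medium = Bis-Tris pH 6.0, DTT, detergent | signal = fluorescence intensity of OMFP turnover product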
STEP inh: blocks human striatal-enriched tyrosine phosphatase. 360,000 tested, 0.25% active. AID 588621. inhibition, % at 20 µM. P54829. recombinant STEP, OMFP fluorogenic substrate, fluorescence;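 active means inhibition at 20 µM, scaled per plate between control wells, above about 37%, limit read from the data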
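material = STEP tyrosine phosphatase | reagent = fluorogenic phosphatase substrate OMFP at 25 µM final | doses = single compound dose of 20 µM, 1% DMSO final | schedule = 20 min reaction, room temperature, in the dark | measured by = fluorescence, 480/540 nm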
Scp1 confirm: confirmation of human Scp-1 phosphatase inhibitors; shares compounds with Scp1 inh; recombinant SCP-1 catalytic domain, phosphate release, malachite green absorbance; inhibition, % at 20 µM; 2,500 tested, 61% active; AID 540281
Scp-1 MG ctr: counter-screen for Scp-1 inhibitors: colorimetric interference. shares compounds with Scp1 inh. Colorimetric interference counterscreen, malachite green absorbance 630 nm. apparent inhibition (interference), % at 20 µM. 2,500 tested, under 10 active;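 further: compounds added after enzyme reaction finished so only phosphate colour detection is probed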
Scp1 DSF: validation of human Scp-1 inhibitors by thermal shift binding. thermal shift relative to vanadate control, % at 40 µM. Recombinant SCP1, Sypro Orange thermal shift Tm. shares compounds with Scp1 inh. AID 540329. 1,500 tested, 25% active;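 active means substances whose mean melting-temperature shift, as a percentage of the reference inhibitor's shift, reaches about 5.3%, limit read from the data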
STEP conf: confirmation of human STEP phosphatase inhibitors. shares compounds with STEP inh. recombinant STEP, OMFP fluorogenic substrate, fluorescence. inhibition, % at 20 µM. 520 tested, 32% active. AID 623866; call rule not given here
Large screens that a line does not name were inactive (follow-up assays come after a bar, where shown).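 How the source made its calls, unless noted: active means inhibition of at least 30% at 20 µM; inactive means the rest.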

COC(=O)C1=COC(OC2OC(CO)C(O)C(O)C2O)C2C(C)CC(=O)C12 (configuration not stated)	none (no result: Scp1 inh)
O=c1cc(-c2ccsc2)oc2cc(-c3ccc4c(c3)OCO4)ccc12	Scp1 inh 68, LMPTP inh 68, STEP inh 46 | Scp1 confirm 53 | Scp-1 MG ctr inactive | Scp1 DSF inactive | STEP conf inactive
O=c1/c(=C\c2cccnc2)sc2nc3ccccc3n12	none
COc1ccc2cc(C(=O)Nc3ccc(Cl)cc3)sc(=O)c2c1OC	Scp1 inh 92, STEP inh 59 | Scp1 confirm 65 | Scp-1 MG ctr inactive | Scp1 DSF inactive | STEP conf inactive
Cc1ccc(-c2c(NCCc3ccccc3)c(=O)c2=O)cc1	Scp1 inh 89, STEP inh 57 | Scp1 confirm 59 | Scp-1 MG ctr inactive | Scp1 DSF inactive | STEP conf inactive
COC(=O)c1ccc2nc(-c3ccc(Cl)cc3)c(Cc3ccsc3)n2c1	none (no result: Scp1 inh, STEP inh)
COC(=O)COc1ccc(/C=C2/SC(=O)N(CC(=O)N3CCCC3)C2=O)cc1Br	none
COc1ccc2cc(C(=O)Nc3ccc(F)cc3)sc(=O)c2c1OC	Scp1 inh 56, STEP inh 49 | Scp1 confirm 41 | Scp-1 MG ctr inactive | Scp1 DSF inactive | STEP conf inactive
COc1cccc(N2[C@@H](CC(=O)O)c3ccc(/C=C/C(=O)O)cc3S2(=O)=O)c1	Scp1 inh 70, STEP inh 50 | Scp1 confirm 54 | Scp-1 MG ctr inactive | Scp1 DSF inactive | STEP conf 36
Cc1ccc(S(=O)(=O)N2CCCCC2)cc1NC(=O)c1ccc2ccccc2n1	none
O=C(c1ccc(Cl)c(NC2=NC3CS(=O)(=O)CC3S2)c1)N1CCN(c2ccc(F)cc2)CC1 (configuration not stated)	none
Cc1cc(C(=O)N/N=C/c2ccc(-c3cccc(Cl)c3Cl)o2)n[nH]1	Scp1 inh 61, STEP inh 61 | Scp1 confirm 88 | Scp-1 MG ctr inactive | Scp1 DSF inactive | STEP conf inactive
O=C(Cc1ccc(S(=O)(=O)N2CCOCC2)s1)Nc1ccc(N2CCOCC2)cc1	none
CCC1(C)NC(=O)N(CC(=O)Nc2sc3c(c2C(=O)OC)CCCCC3)C1=O (configuration not stated)	none
CC(/C=N/NC(=O)c1ccc(Br)cc1)=C\c1ccccc1	Scp1 inh 94, LMPTP inh 55, STEP inh 55 | Scp1 confirm 89 | Scp-1 MG ctr inactive | Scp1 DSF inactive | STEP conf inactive
COC(=O)c1ccc(NC(=O)Cn2c(-c3nonc3N)nc3ccccc32)cc1	none
CCc1ccc(O)c(N=Cc2ccccc2O)c1	none
CC(=O)OCCCNc1cc(SCc2ccco2)c2nonc2c1[N+](=O)[O-]	none
COc1cccc(N2[C@@H](CC(C)=O)c3ccccc3S2(=O)=O)c1	none
O=C(O)CSc1ncnc2c1sc1nc(-c3ccccc3)c3c(c12)CCC3	Scp1 inh 78, STEP inh 48 | Scp1 confirm 53 | Scp-1 MG ctr inactive | Scp1 DSF inactive | STEP conf inactive
CSCCC(C(=O)Nc1c(C)cccc1C)n1c(-c2cc(C)cs2)nc2ccccc21 (configuration not stated)	none (no result: Scp1 inh, FAS TE block, STEP inh)
Cc1c(CC(=O)O)c(=O)oc2c(C)c3occ(-c4ccc(Br)cc4)c3cc12	Scp1 inh 52, STEP inh 69 | Scp1 confirm 62 | Scp-1 MG ctr inactive | Scp1 DSF inactive | STEP conf inactive
O=S(=O)(Nc1ccccc1)c1cccc2nsnc12	Scp1 inh 78, LMPTP inh 58, STEP inh 84 | Scp1 confirm 59 | Scp-1 MG ctr inactive | Scp1 DSF inactive | STEP conf 40
O=C(NCc1cccc(Cl)c1)C1Cc2c(-c3ccccc3)ccnc2O1 (configuration not stated)	none (no result: Scp1 inh)
